# Source: ChEMBL document CHEMBL1152617, “Synthesis of 2- and 17-substituted estrone analogs and their antiproliferative structure-activity relationships compared to 2-methoxyestradiol” (Bioorg Med Chem, 2009)
# Experiments:
# MCF7 = test: Estrogenic activity in human MCF7 cells assessed as stimulation of cell proliferation relative to 2-methoxyestradiol; assay type: functional
# Outline: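 MCF-7 were kept in DMEM/F12 with 10% FBS, seeded at 20–30,000 cells/well, adhered overnight and counted. After a PBS wash they were starved 3 days in phenol red-free IMEM with 2% charcoal-dextran-stripped FBS. Increasing concentrations were given, with medium renewed every 2–3 days. Cells were Coulter-counted after 8 or 10 days, in triplicate, and expressed as stimulation index relative to 2ME2 (1.00).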
# [1] = system: MDA-MB-231 (Homo sapiens); test: Antiproliferative activity against human MDA-MB-231 cells by Brdu incorporation assay
# PC-3 = test: Antiproliferative activity against human PC3 cells by Brdu incorporation assay; assay type: functional, cell-based
# Outline: (§1)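 Cells were grown in DMEM with 10% FBS, 2 mM L-glutamine and penicillin/streptomycin. They were seeded at 2000 cells/well, attached overnight, then exposed to increasing compound concentrations for 48 h. DNA synthesis was read by a colorimetric BrdU ELISA. Each condition was run in triplicate, with at least two experiments, reported as the mean ± SD of independent experiments.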
# HUVEC = test: Antiangiogenic activity against HUVECs by Brdu incorporation assay; assay type: functional, cell-based; details: Homo sapiens
# Outline: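 After overnight attachment they were washed with PBS and held 24 h without growth factor (EBM, 2% FBS). They were then given increasing drug concentrations in EBM with 2% FBS plus 10 ng/mL bFGF for 48 h at 37 °C. Proliferation was read by BrdU ELISA.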
# [2] = Antiproliferative activity against human U87MG cells by Brdu incorporation assay; assay type: functional, cell-based, U-87MG ATCC; details: U-87 MG; outline: as §1
# [3] = Metabolic stability in human liver microsomes assessed as compound remaining at 5 uM after 15 mins by LCMS analysis relative to 0 mins; assay type: ADME, Microsome; details: read-out: Stability
# Outline: (§2)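 Human liver microsomes were incubated in 50 mM tris pH 7.5 with 10 mM MgCl2, 2 mM UDPGA, 25 µg alamethicin/mg microsomal protein and 5 µM compound. Aliquots at 0, 15, 30 and 60 min were quenched in acetonitrile with internal standard. Samples were analysed by C18 LCMS in negative ion mode as % remaining versus 0 min. Controls were BSA without microsomes, and incubations lacking UDPGA.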
# [4] = Metabolic stability in human liver microsomes assessed as compound remaining at 5 uM after 60 mins by LCMS analysis relative to 0 mins; assay type: ADME, Microsome; details: read-out: Stability; outline: as §2
# [5] = Metabolic stability in human liver microsomes assessed as compound remaining at 5 uM after 30 mins by LCMS analysis relative to 0 mins; assay type: ADME, Microsome; details: read-out: Stability; outline: as §2
SMILES,IC50 [1] [µM],IC50 (PC-3) [µM],"remaining at 0.25 h, 5 µM [3] [%]","remaining at 1 h, 5 µM [4] [%]","remaining at 0.5 h, 5 µM [5] [%]",fold change (FC) (MCF7),IC50 (HUVEC) [µM],IC50 [2] [µM]
C[C@@]12CCC[C@H]1[C@@H]1CCc3cc(O)ccc3[C@H]1CC2,41.3,22,,,,1.91,8.22,22.1
CC=C1CC[C@H]2[C@@H]3CCc4cc(O)c(OC)cc4[C@H]3CC[C@]12C,0.58,,75,0.8,75,0.89,0.26,
CC[C@H]1CC[C@H]2[C@@H]3CCc4cc(O)c(OC)cc4[C@H]3CC[C@]12C,48.1,8.7,91,72,76,0.49,3.63,12.8
CNc1cc2c(cc1O)CC[C@@H]1[C@@H]2CC[C@]2(C)CCC[C@@H]12,26.8,22.8,,,,1.22,4.11,22.3
CN(C)c1cc2c(cc1O)CC[C@@H]1[C@@H]2CC[C@]2(C)CCC[C@@H]12.Cl,39.3,26,,,,2.17,7.43,34.2
C[C@@]12CCC[C@H]1[C@@H]1CCc3cc(O)c(N)cc3[C@H]1CC2,> 100,> 80,,,,1.49,60.1,> 100
CCCC[C@H]1CC[C@H]2[C@@H]3CCc4cc(O)c(OC)cc4[C@H]3CC[C@]12C,33.5,28.8,,,,0.59,12.6,21.1
COc1cc2c(cc1O)CC[C@@H]1[C@@H]2CC[C@]2(C)CCC[C@@H]12,2.2,8.49,94,117,101,0.24,1.32,7.59
C[C@@]12CCC[C@H]1[C@@H]1CCc3cc(O)c(NC=O)cc3[C@H]1CC2,24.6,26,101,68,86,1.71,6.8,42.9
COc1cc2c(cc1O)CC[C@@H]1[C@@H]2CC[C@]2(C)[C@@H](O)CC[C@@H]12 [2-METHOXYESTRADIOL],1,2.65,58,9.4,29,,,8.54

# Further lines, with some results ahead:
IC50 [1] [µM],IC50 (PC-3) [µM],"remaining at 0.25 h, 5 µM [3] [%]","remaining at 1 h, 5 µM [4] [%]","remaining at 0.5 h, 5 µM [5] [%]",SMILES,fold change (FC) (MCF7),IC50 (HUVEC) [µM],IC50 [2] [µM]
8.68,8.11,,,,COc1cc2c(cc1O)CC[C@@H]1[C@@H]2CC[C@]2(C)/C(=N/O)CC[C@@H]12,1.22,4.27,9.4
9.77,13.8,32,9,30,COc1cc2c(cc1O)CC[C@@H]1[C@@H]2CC[C@]2(C)[C@@H](N)CC[C@@H]12,0.19,13.4,19
95.3,85.4,,,,CCC[C@H]1CC[C@H]2[C@@H]3CCc4cc(O)c(OC)cc4[C@H]3CC[C@]12C,0.69,40.8,87.9
7.12,,,,,C[C@@]12CCC[C@H]1[C@@H]1CCc3cc(O)c(N=[N+]=[N-])cc3[C@H]1CC2,2.04,2.83,
72.5,27.2,,,,COc1cc2c(cc1O)CC[C@@H]1[C@@H]2CC[C@]2(C)/C(=N/NS(=O)(=O)c3ccc(C)cc3)CC[C@@H]12,0.43,7.95,27.3
3.33,6.46,67,47,57,COc1cc2c(cc1O)CC[C@@H]1[C@@H]2CC[C@]2(C)[C@@H](C)CC[C@@H]12,0.89,2.4,9.39
14,,,,,CCCC=C1CC[C@H]2[C@@H]3CCc4cc(O)c(OC)cc4[C@H]3CC[C@]12C,0.51,3.47,
2.51,21.5,,,,COc1cc2c(cc1O)CC[C@@H]1[C@@H]2CC[C@]2(C)C(C(N)=O)CC[C@@H]12 (stereo not given in full),,4.55,11.2
> 100,> 100,,,,COc1cc2c(cc1O)CC[C@@H]1[C@@H]2CC[C@]2(C)C(C(=O)O)CC[C@@H]12 (stereo not given in full),,35.9,> 100
0.24,,76,5.8,67,C=C1CC[C@H]2[C@@H]3CCc4cc(O)c(OC)cc4[C@H]3CC[C@]12C,0.89,0.19,
17.8,23.4,,,,COc1cc2c(cc1O)CC[C@@H]1[C@@H]2CC[C@]2(C)[C@@H](NC(C)C)CC[C@@H]12,0.11,18.8,49.2
7.89,,,,,CCC=C1CC[C@H]2[C@@H]3CCc4cc(O)c(OC)cc4[C@H]3CC[C@]12C,0.47,3.23,
0.73,0.62,,,,COc1cc2c(cc1O)CC[C@@H]1[C@@H]2CC[C@]2(C)C=CC[C@@H]12,0.3,0.71,0.88
